Assay results taken from the array DNA melting data of Ke et al. (doi:10.1101/2024.01.08.574731).

How the values were obtained:
[1] = folding enthalpy; higher = less favourable; fluorescence melt of hairpins on a sequencing array, two-state fit; conditions: sodium 0.088 M
Summary of the method: (§1)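 Melting temperature and folding enthalpy were derived from bootstrapped two-state fits. The fitted temperatures were raised by 9.35 °C to agree with UV melts, and four replicates were combined by inverse variance. The underlying data were Cy3 fluorescence images of library hairpins, with annealed Cy3 and quencher oligos, on a sequenced MiSeq flow cell in 50 mM Na-HEPES pH 8.0, 25 mM NaCl, taken in 2.5 °C steps up to 60 °C, normalised to pre-quench Cy3 and to control constructs.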

[2] = melting temperature; fluorescence melt of hairpins on a sequencing array, two-state fit, raised by 9.35 °C to match UV melts; conditions: sodium 0.088 M
Summary of the method: as §1

Row | Sequence | folding enthalpy [1] [kcal/mol] | Tm [2] [°C]
1 | GGAGTGGGAAACCACTCC (((((((....))))))) | -38.6 | 68.2
2 | GCCTACGAAAGTAGCGGC ((((((....)))..))) | -19.5 | 49.6
3 | ATCCAGAAATGGAT (((((....))))) | -14.3 | 41.2
4 | GGGTATGCGAAAGCACCC (((..(((....)))))) | -21.2 | 50.4
5 | GGGAGGCGAAAGCCACCC (((.(((....))).))) | -25.1 | 65.6
6 | GCTTTGCGAAAGCTAAGC ((((.((....)).)))) | -28.8 | 62.7
7 | GCCTACGAAAGTAGAGGC ((((((....)))..))) | -22.7 | 49.3
8 | GATCTCAAATGAGATC ((((((....)))))) | -37.8 | 50
9 | GACGATGAAAATCGTC ((((((....)))))) | -31.1 | 61.1
10 | GCCAGGGGAAACCCTAGC ((.((((....)))).)) | -22.8 | 41
11 | GTAGTTCGAAAGAAATAC (((.(((....))).))) | -29.2 | 42.2
12 | GATCAGGATACTGATC ((((((....)))))) | -33.8 | 56
13 | GTCACTGGAAACAGTGAC (((((((....))))))) | -46.7 | 63
14 | GAGAACGAAAGTTCTC ((((((....)))))) | -36 | 62.4
15 | GATCAGCTTTCTGATC ((((((....)))))) | -35 | 50.5
16 | GATCGAACCGTCGATC ((((((....)))))) | -37 | 49.5
17 | GGAAACCGAAAGGTCTCC (((.(((....))).))) | -27.5 | 44.8
18 | GCGGCTGGAAACGGTCGC (((.(.(....).).))) | -43.2 | 54
19 | GAATACGAAAGTATTTTC ((((((....)))..))) | -19.9 | 36.9
20 | GTGTGTGGAAACGCACAC (((((.(....).))))) | -36.2 | 56.5
21 | ACAAGGAAACTTGT (((((....))))) | -12.6 | 40.3
22 | GCAGGGCGAAAGCTGTGC (((..((....))..))) | -21.7 | 52.2
23 | GCGCAGACGAAAGTCCGC (((..(((....)))))) | -25 | 52.4

Row | Sequence | folding enthalpy [1] [kcal/mol] | Tm [2] [°C]
24 | GGATGGGGAAACCCGTCC (((.(((....))).))) | -48.4 | 54.2
25 | GCTGGGGGAAACCCCAAC (.(((((....))))).) | -13.2 | 38.5
26 | GAGTGCGAAAGCAGGCTC ((((((....)))..))) | -16.7 | 48.3
27 | GATCTCGTTTGAGATC ((((((....)))))) | -32.9 | 55.6
28 | CGTAACCGGAAACGGACG (((..(((....)))))) | -15.2 | 34
29 | GTAGCCGAAAGGCAATAC ((((((....)))..))) | -9.85 | 31.2
30 | GGTTCGCGAAAGCGACC (((.(((....)))))) | -14.9 | 61.7
31 | GCCAGCGGAAACACTGGC (((((.(....).))))) | -39.2 | 52.8
32 | GCAATGGGAAACCATTAC (.(((((....))))).) | -14.9 | 33.9
33 | GTGGCTGGAAACAGTCAC (((.(((....))).))) | -36.9 | 55.1
34 | GGGAGAGGAAACCCTCCC (((((.(....).))))) | -28.6 | 47.6
35 | GCCTCGCGAAAGCTACGC ((.(.((....)).).)) | -5.87 | 20
36 | GATCATAGACATGATC ((((((....)))))) | -34.4 | 45.7
37 | GTAGACGCGAAAGCGTAC (((..(((....)))))) | -8.63 | 36.9
38 | GTTTCCACGAAAGTGAAC (((..(((....)))))) | -8.62 | 27.2
39 | GTCGGCCCGAAAGGGGAC (((..(((....)))))) | -12.6 | 43.3
40 | GGGTTCGAAAGAACGCCC ((((((....)))..))) | -11.2 | 50
41 | GATCACCGGGGTGATC ((((((....)))))) | -46.5 | 62.7
42 | GTACAAACGAAAGTTTAC (((..(((....)))))) | -8.86 | 22.1
43 | GCTAGCGGAAACGTTAGC ((((.((....)).)))) | -34.1 | 51.3
44 | GGCCTGGGAAACCAGACC ((.((((....)))).)) | -30.1 | 49
45 | GCGTCGCGAAAGCCACGC ((((.((....)).)))) | -31.1 | 64
46 | GCGAGGCGAAAGCCCAGC ((..(((....)))..)) | -10.4 | 63.4

Row | Sequence | folding enthalpy [1] [kcal/mol] | Tm [2] [°C]
47 | GACCACGGAAACGTAGCC (.(.(((....))).).) | -9.48 | 23.6
48 | GGTTTCGGAAACGAAATC (.(((((....))))).) | -25.1 | 48
49 | GCGCAGTCGAAAGACCGC (((..(((....)))))) | -26.1 | 52.8
50 | GCCCCGCGAAAGCTGGGC ((((.((....)).)))) | -39.2 | 68.8
51 | GATCGGCATGCCGATC ((((((....)))))) | -44.7 | 67.4
52 | GCGATACGAAAGTAACGC (((.(((....))).))) | -41.5 | 57.9
53 | GGAGCAGGAAACCACTCC ((((..(....)..)))) | -11.5 | 27.1
54 | GATCCGCTGTCGGATC ((((((....)))))) | -42.1 | 57.8
55 | GGAGGGTCGAAAGACTCC (((..(((....)))))) | -14.3 | 39.5
56 | GTCGCTGGAAACAGTGAC (((.(((....))).))) | -50.4 | 54.9
57 | GTCACGGGAAACCGTGGC (.(((((....))))).) | -19 | 62.7
58 | GATCCTGCTCAGGATC ((((((....)))))) | -48.1 | 55.2
59 | GATCTGACGTCAGATC ((((((....)))))) | -42.6 | 55.5
60 | GATCTCGCGGGAGATC ((((((....)))))) | -33.1 | 52.4
61 | GATCTCAGCAGAGATC ((((((....)))))) | -31.9 | 58.2
62 | GATCAAAGTATTGATC ((((((....)))))) | -29.8 | 42.6
63 | GATCCCGATGGGGATC ((((((....)))))) | -34.8 | 63.3
64 | GTCTGACGAAAGTCGAC (((.(((....)))))) | -16.9 | 49
65 | GTTGGCGAAAGCCAGAAC ((((((....)))..))) | -8.8 | 35.1
66 | GCCAACGAAAGTTAGGC ((((((....))).))) | -28.9 | 52.8
67 | GCCTAGGGAAACCTAGGC (((((((....))))))) | -36.9 | 67.5
68 | GGTTCCGAAAGGAGTACC ((((((....)))..))) | -21 | 38.9
69 | GGAAGCGAAAGCTCCTCC ((((((....)))..))) | -16.8 | 51.3

Row | Sequence | folding enthalpy [1] [kcal/mol] | Tm [2] [°C]
70 | GGATACACGAAAGTGTCC (((..(((....)))))) | -12 | 35.9
71 | GATCAGGAGGCTGATC ((((((....)))))) | -37.2 | 48.2
72 | GGACCAGGAAACTGATCC (((.(((....))).))) | -34.2 | 40.3
73 | GCTGTACGAAAGTATAGC (((.(((....))).))) | -39.6 | 54
74 | GATGCCCCGAAAGGGATC (((..(((....)))))) | -10.3 | 32.5
75 | GCACGCGAAAGCGCTGC ((((((....))).))) | -18.4 | 62.4
76 | GGACGAGAAATCGTCC ((((((....)))))) | -47 | 60.2
77 | GATCCCAAAGGGATC ((((((...)))))) | -35.4 | 65.5
78 | GATCGTCCTGACGATC ((((((....)))))) | -46.3 | 59.4
79 | GATCTTGATCAAGATC ((((((....)))))) | -40.9 | 49.7
80 | GATCGAGACGTCGATC ((((((....)))))) | -37.3 | 57.2
81 | CGTTGCCGGAAACGGACG (((..(((....)))))) | -13.3 | 44.3
82 | GGCGCCGAAAGGCATGCC ((((((....)))..))) | -19.2 | 59.7
83 | GATCAACTGATTGATC ((((((....)))))) | -32.3 | 42.7
84 | GCTAGGGGAAACCCTAGC (((((((....))))))) | -44.2 | 65.9
85 | GGAGCCGAAAGGCGTCC ((((((....))).))) | -9.6 | 53.4
86 | GATCTTTGAAAAGATC ((((((....)))))) | -29.4 | 42.2
87 | GTATCGGGAAACCGGTAC (((.(((....))).))) | -32 | 48.9
88 | GATCTTATTGAAGATC ((((((....)))))) | -31.5 | 41.8
89 | GACCCTCCGAAAGGAGTC (((..(((....)))))) | -7.33 | 23.4
90 | GGGTGGGGAAACCTGCCC (((..((....))..))) | -25.5 | 49.7
91 | GCTCGGGGAAACTCGAGC (((((.(....).))))) | -44.2 | 58.5
92 | GCGAAACGAAAGTTGCGC (((.(((....))).))) | -35.8 | 65.7
